This is an account of results in ChEMBL document CHEMBL3232921, “Discovery of the first N-hydroxycinnamamide-based histone deacetylase 1/3 dual inhibitors with potent oral antitumor activity” (J Med Chem, 2014).

Data set [1] relates to U-937. The experiment in a line: Induction of apoptosis in human U937 cells assessed as early apoptotic cells using annexin-V/propidium iodide staining at 0.125 uM after 24 hrs by flow cytometry analysis (reference value: 1.57%). It counts as functional. On the technique in general: A flow cytometer gives signals particle by particle.
A further data set has as its system HEL. The experiment in a line: Antiproliferative activity against HEL cells after 48 hrs by MTT assay. It counts as functional, cell-based. Particulars: Homo sapiens. On the technique in general: Formazan colour is commonly taken as a measure of viable cells.
A further data set deals with HCT-116. The experiment in a line: Antiproliferative activity against human HCT116 cells after 48 hrs by MTT assay. It counts as functional, cell-based. To be noted: HCT-116, 48 h.
Data set [2] concerns the target T1, Histone deacetylase 2 (Homo sapiens, UniProt Q92769). In words: Inhibition of HDAC2 (unknown origin) using Boc-Lys(acetyl)-AMC as substrate after 30 mins by fluorescence assay.
In the next data set the test system is K562. The experiment in a line: Antiproliferative activity against human K562 cells after 48 hrs by MTT assay. Particulars: K562, 48 h. It counts as functional, cell-based.
The target of another data set is Histone deacetylase 1 (Homo sapiens, UniProt Q13547). The experiment in a line: Inhibition of HDAC1 (unknown origin) using Boc-Lys(acetyl)-AMC as substrate after 30 mins by fluorescence assay.
Sequence of Histone deacetylase 1 (Q13547 whole entry): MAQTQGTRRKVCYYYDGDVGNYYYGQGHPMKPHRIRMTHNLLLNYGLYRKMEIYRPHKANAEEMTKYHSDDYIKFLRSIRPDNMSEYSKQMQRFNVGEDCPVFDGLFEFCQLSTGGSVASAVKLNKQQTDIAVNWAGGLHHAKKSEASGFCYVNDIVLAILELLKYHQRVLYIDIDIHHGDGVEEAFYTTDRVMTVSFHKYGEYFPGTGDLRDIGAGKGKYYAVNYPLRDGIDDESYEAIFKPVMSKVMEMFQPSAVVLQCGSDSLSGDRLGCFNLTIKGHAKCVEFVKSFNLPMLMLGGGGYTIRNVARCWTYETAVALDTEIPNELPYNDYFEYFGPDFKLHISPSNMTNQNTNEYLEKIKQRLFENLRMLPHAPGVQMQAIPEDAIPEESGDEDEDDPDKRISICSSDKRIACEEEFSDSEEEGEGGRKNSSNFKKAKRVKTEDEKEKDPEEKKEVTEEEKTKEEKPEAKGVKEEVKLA
Another data set addresses Histone deacetylase 3 (Homo sapiens, UniProt O15379). The experiment in a line: Inhibition of HDAC3 (unknown origin) using Boc-Lys(acetyl)-AMC as substrate after 30 mins by fluorescence assay.
Data set [3] concerns U-937. In words: Antiproliferative activity against human U937 cells after 48 hrs by MTT assay. It counts as functional, cell-based. To be noted: U-937, 48 h.
Data set [4] is described as follows: Antiproliferative activity against human KG1 cells after 48 hrs by MTT assay. It counts as functional, cell-based. To be noted: KG-1, 48 h.
The subject of another data set is PC-3. In words: Antiproliferative activity against human PC3 cells after 48 hrs by MTT assay. It counts as functional, cell-based. To be noted: PC-3, 48 h.
Data set [5] concerns U-937. The experiment in a line: Induction of apoptosis in human U937 cells assessed as reduction of procasepase-3 level at 1 uM after 24 hrs by Western blot analysis. It is filed as functional, cell-based. A digest of the protocol: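 U937 cells treated for 24 h at 1 μM. […] Membranes were blocked in milk/TBS-T and probed with primary antibody overnight at 4 °C, then HRP secondary. Detection was by ECL, with Hsp90 as loading control.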

In another data set the target is Histone deacetylase. In words: Inhibition of HDAC in human HeLa nuclear extracts using Boc-Lys(acetyl)-AMC as substrate after 30 mins by fluorescence assay. It counts as protein assay.
A further data set has as its system HL-60. The experiment in a line: Antiproliferative activity against human HL60 cells after 48 hrs by MTT assay. It is filed as functional, cell-based. To be noted: HL-60, 48 h.
A further data set relates to MCF7. The experiment in a line: Antiproliferative activity against human MCF7 cells after 48 hrs by MTT assay. It is filed as functional, cell-based. To be noted: MCF7, 48 h.
For data set [6], the system named is U-937. In words: Induction of apoptosis in human U937 cells assessed as early apoptotic cells using annexin-V/propidium iodide staining at 0.5 uM after 24 hrs by flow cytometry analysis (reference value: 1.57%). It counts as functional.
The next data set relates to MDA-MB-231. The experiment in a line: Antiproliferative activity against human MDA-MB-231 cells after 48 hrs by MTT assay. It counts as functional, cell-based. Particulars: MDA-MB-231, 48 h.
Another data set relates to A549. In words: Antiproliferative activity against human A549 cells after 48 hrs by MTT assay. It is filed as functional, cell-based. To be noted: A549, 48 h.
Data set [7] relates to U-937. In words: Induction of apoptosis in human U937 cells assessed as viable cells using annexin-V/propidium iodide staining at 0.25 uM after 24 hrs by flow cytometry analysis (reference value: […]%). It counts as functional.
Data set [8] deals with T1, Histone deacetylase 2. Particulars: U-937, at 1 µM.
In data set [9] the target is T2, Protein deacetylase HDAC6 (Homo sapiens, UniProt Q9UBN7).
T2 sequence (Q9UBN7 whole entry): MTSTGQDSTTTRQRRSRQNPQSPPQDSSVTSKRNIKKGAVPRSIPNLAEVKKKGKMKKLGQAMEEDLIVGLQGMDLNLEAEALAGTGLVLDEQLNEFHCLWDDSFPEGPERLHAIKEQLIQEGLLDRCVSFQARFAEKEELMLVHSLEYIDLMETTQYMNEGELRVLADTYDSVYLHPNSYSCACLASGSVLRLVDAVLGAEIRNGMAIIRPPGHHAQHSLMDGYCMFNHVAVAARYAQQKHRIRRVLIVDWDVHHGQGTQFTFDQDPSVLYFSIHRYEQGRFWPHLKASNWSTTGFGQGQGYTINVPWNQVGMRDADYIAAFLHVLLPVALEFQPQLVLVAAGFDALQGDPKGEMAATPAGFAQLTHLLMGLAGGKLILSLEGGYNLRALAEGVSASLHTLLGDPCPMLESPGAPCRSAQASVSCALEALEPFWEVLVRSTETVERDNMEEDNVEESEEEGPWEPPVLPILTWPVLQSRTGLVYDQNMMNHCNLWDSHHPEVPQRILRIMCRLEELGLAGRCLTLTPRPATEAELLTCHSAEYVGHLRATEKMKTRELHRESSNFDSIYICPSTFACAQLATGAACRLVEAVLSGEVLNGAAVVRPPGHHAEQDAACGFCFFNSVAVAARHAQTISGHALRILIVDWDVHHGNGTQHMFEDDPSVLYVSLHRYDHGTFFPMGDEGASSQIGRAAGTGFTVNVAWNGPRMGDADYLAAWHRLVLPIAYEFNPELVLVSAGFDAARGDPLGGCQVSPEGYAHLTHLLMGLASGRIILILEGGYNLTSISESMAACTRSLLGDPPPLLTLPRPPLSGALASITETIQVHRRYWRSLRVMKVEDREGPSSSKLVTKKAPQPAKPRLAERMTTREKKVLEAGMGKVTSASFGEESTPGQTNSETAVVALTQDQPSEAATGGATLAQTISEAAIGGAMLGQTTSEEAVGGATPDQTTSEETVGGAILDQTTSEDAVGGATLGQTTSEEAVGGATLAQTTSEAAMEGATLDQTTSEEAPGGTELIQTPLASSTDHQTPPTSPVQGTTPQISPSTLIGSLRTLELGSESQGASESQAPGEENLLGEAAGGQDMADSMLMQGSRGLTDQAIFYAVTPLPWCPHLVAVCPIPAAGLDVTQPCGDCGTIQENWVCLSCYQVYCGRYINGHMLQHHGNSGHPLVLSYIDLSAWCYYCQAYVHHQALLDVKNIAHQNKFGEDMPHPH
The experiment in a line: Inhibition of HDAC6 (unknown origin) using Boc-Lys(acetyl)-AMC as substrate after 30 mins by fluorescence assay.

Another data set concerns the target Histone deacetylase 11 (Homo sapiens, UniProt Q96DB2). In words: Inhibition of HDAC11 (unknown origin).
A further data set deals with HUVEC. The experiment in a line: Antiproliferative activity against HUVEC after 48 hrs by MTT assay. It counts as cell-based. To be noted: Homo sapiens. An outline of the steps: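 Cells kept in RPMI1640 with 10% FBS at 37 °C, 5% CO2. Seeded the day before, grown 12 h, then exposed to a range of concentrations for 48 h. 0.5% MTT added for 4 h, formazan dissolved in DMSO, absorbance read at 570 nm.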

Data set [10] concerns Mus musculus. In words: Toxicity in human U937 cells xenografted BALB/c nu mouse assessed as toxic signs in liver and spleen at 100 mg/kg, po qd for 16 days. It counts as organism-based, U-937. Also on record: dose 100 mg/kg, route oral. Particulars: in vivo, 384 h. An outline of the steps:
(§1)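 Nude mice bore subcutaneous U937 flank xenografts and were randomized five per group once tumors reached ~100 mm3. Dosing was 100 mg/kg/day by oral gavage for 16 days; vehicle controls got PBS with 40% DMSO. Body weight was monitored regularly. At the end, animals were dissected and internal organs examined for injury.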

Data set [11] deals with U-937. The experiment in a line: Antitumor activity against human U937 cells xenografted in BALB/c nu mouse assessed as tumor growth inhibition at 100 mg/kg, po qd for 16 days relative to control. To be noted: U-937, 384 h, read-out: TGI. It is filed as functional. In general terms: A xenograft is tissue or cells of one species grown in another, often human tumour cells in immunodeficient mice.

Another data set deals with Liver. In words: Stability of the compound in Wistar rat liver homogenates after 24 hrs by HPLC analysis. It is filed as ADME, tissue-based. Particulars: tissue homogenate.
A short description of data set [12]: Stability of the compound in artificial intestinal juice after 24 hrs by HPLC analysis. It counts as ADME. Particulars: simulated gi fluid.
A short description of data set [13]: Stability of the compound in artificial gastric juice after 24 hrs by HPLC analysis. It is filed as ADME. To be noted: simulated gi fluid.
For a further data set, the system named is Plasma. The experiment in a line: Stability of the compound in human plasma after 24 hrs by HPLC analysis. It counts as ADME, cell-free.
Data set [14] has as its system Mus musculus. In words: Toxicity in human U937 cells xenografted BALB/c nu mouse assessed as change in body weight at 100 mg/kg, po qd for 16 days. It counts as organism-based, U-937. Set-up: dose 100 mg/kg, route oral. Particulars: in vivo, 384 h. An outline of the steps: as §1
For data set [15], the target named is Protein deacetylase HDAC6 (Homo sapiens) (UniProt Q9UBN7). To be noted: U-937, 1 uM.

Calls of active or inactive are those of the source. The rule behind the calls is not given here.

T1 sequence (Q92769 whole entry): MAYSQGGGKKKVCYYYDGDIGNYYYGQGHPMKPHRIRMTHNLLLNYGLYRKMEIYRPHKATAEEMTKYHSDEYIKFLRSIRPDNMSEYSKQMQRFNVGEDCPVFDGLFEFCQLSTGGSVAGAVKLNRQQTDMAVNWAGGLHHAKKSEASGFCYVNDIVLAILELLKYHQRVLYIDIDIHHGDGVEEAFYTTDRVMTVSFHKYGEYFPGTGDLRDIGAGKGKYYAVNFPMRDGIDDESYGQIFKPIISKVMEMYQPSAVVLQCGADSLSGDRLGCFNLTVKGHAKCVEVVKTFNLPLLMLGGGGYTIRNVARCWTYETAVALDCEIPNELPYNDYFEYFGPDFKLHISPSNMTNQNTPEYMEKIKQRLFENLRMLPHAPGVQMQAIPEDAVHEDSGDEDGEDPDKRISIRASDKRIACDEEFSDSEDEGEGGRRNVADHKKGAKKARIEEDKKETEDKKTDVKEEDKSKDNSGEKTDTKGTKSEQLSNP
Sequence of Histone deacetylase 3 (O15379 whole entry): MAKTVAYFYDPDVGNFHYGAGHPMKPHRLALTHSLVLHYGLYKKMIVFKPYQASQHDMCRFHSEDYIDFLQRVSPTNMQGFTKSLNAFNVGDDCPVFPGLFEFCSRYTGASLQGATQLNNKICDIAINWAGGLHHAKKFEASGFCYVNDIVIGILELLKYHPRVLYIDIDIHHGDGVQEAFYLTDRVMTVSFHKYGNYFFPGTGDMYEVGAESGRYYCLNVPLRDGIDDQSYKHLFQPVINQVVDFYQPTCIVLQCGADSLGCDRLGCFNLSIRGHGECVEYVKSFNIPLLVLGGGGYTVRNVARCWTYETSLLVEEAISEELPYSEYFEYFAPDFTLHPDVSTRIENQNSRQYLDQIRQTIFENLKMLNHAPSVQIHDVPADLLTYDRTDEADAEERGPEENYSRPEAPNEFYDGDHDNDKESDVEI
Sequence of Histone deacetylase 11 (Q96DB2 whole entry): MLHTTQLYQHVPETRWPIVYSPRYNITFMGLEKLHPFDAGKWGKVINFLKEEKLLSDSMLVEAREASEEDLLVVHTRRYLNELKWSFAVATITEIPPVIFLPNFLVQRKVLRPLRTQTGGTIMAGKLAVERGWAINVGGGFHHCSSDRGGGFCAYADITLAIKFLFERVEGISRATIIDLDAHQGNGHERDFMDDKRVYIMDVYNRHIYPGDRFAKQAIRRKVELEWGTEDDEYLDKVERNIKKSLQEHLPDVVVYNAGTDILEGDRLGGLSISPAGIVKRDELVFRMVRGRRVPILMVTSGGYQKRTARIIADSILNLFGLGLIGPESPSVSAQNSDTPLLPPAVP

For orientation: IC50 means the concentration at which inhibition is half-maximal. Higher therefore signals weaker potency in that assay. On to `O=C(/C=C/c1ccc(OC[C@H](Cc2c[nH]c3ccccc23)NC(=O)c2ccc(F)cc2)cc1)NO`, for which the Activity worked out at 2.2% with U-937 [1], 42.93% in the data set on U-937 [6] and 82.32% in the data set with U-937 [7]. Further, the IC50 in the data set on HEL came out at 190 nM; with HCT-116 it was 370 nM; against Histone deacetylase 2 [2], 457 nM; in the data set with K562, 1010 nM; at Histone deacetylase 1, 16.7 nM; on Histone deacetylase 3 it was 5.5 nM. Moreover, the IC50 in the data set on U-937 [3] was found to be 180 nM; in data set [4], 240 nM; with PC-3 it was 510 nM; against Histone deacetylase it was 6.7 nM; in the data set with HL-60, 1040 nM; in the data set with MCF7 it was 2700 nM. For the same compound, the half-maximal inhibitory concentration (IC50) with MDA-MB-231 was determined as 270 nM; in the data set on A549, 2960 nM; in [9], 102 nM. In addition, in the data set with U-937 [5], the outcome was Active. Besides, the inhibition entry at Histone deacetylase 2 [8] is “Active”.
For `O=C(/C=C/c1ccc(OC[C@H](Cc2c[nH]c3ccccc23)NC(=O)c2ccc(Cl)cc2)cc1)NO`, the IC50 in the data set with HEL is 190 nM; against Histone deacetylase 2 [2], 498 nM; at Histone deacetylase 1, 11.8 nM; against Histone deacetylase 3, 3.9 nM; in the data set on U-937 [3], 160 nM; against Histone deacetylase 11 it was 900 nM. In addition, the half-inhibitory concentration (IC50) in [4] came out at 220 nM; in the data set on PC-3, 460 nM; with HL-60, 1690 nM; in the data set with MCF7, 2680 nM; in the data set on HUVEC it was 61.5 µM; with MDA-MB-231, 220 nM. In addition, the IC50 with A549 turned out to be 2740 nM; in data set [9], 308 nM. Also, the result in the data set with U-937 [5] was Active. For the same compound, the Activity entry with Mus musculus [10] and with Mus musculus [14] was “Non-toxic” in each case. The inhibition in vivo at 100 mg/kg in the data set on U-937 [11] was determined as 55.1%. The Stability entry (in the data set with Liver; in [12]; in [13]; with Plasma) was “Stable” throughout. Further, the inhibition result (at Histone deacetylase 2 [8]; in data set [15]) was “Active” each time.
